Published values from different studies.
Lines come from different studies, so protocols differ.
Target: Serine/threonine-protein kinase N2 (PKN2, Homo sapiens, UniProt Q16513)

With `CN(C)c1nccc(-c2cnc3ncccn23)n1` the remaining binding was 93% (binding; 1 µM).
With `C[C@H](c1ccc(F)cc1)N(Cc1cccc(C(=O)O)c1)C(=O)c1cnc2ccccc2c1` the remaining binding was 86% (cell-free assay, competition with immobilised ligand; 1 µM).
With `CN(C)c1ncc(F)c(-c2cnn3ncccc23)n1` the remaining binding was 100% (binding; 1 µM).
With `COc1cccc(CNC(=O)c2nc3scc(COCc4ccc(C(=O)O)cc4)c3c(=O)[nH]2)c1` the remaining binding was 98% (cell-free assay, competition with immobilised ligand; 1 µM).
With `C[C@@H](c1ccc(-n2cnc3c(N)ncnc32)cc1)N1CCc2nn(C)c(Cc3ccccc3)c2C1=O` the remaining binding was 84% (binding, competition with immobilised ligand; 0.1 µM).
`O=C(Nc1c[nH]nc1C(=O)NC1CCNCC1)c1cc(F)cc(F)c1` gave a remaining binding of 100% (binding, competition with immobilised ligand; 1 µM).
With `O=C(c1ccc(Nc2ncc(Cl)c(-c3cc4ccccc4s3)n2)cc1)N1CCC(N2CCCC2)CC1` the remaining binding was 11% (binding, competition with immobilised ligand; 1 µM).
For `CC(=O)Nc1c(C(C)=O)c(=O)n(C)c2nc(-c3ccc(Cl)cc3Cl)c(-c3ccc(Cl)cc3)cc12`, the remaining binding was 100% (cell-free assay, competition with immobilised ligand; 1 µM).
With `C[C@@H]1CCN(c2nccc(-c3cnn4ncccc34)n2)C1` the remaining binding was 71% (binding; 1 µM).
`C=CC(=O)N1CCC(C(=O)NCC(=O)N2CCN(c3nc(-c4cnc(N)nc4C(F)F)nc(N4CCOCC4)n3)CC2)CC1` gave a remaining binding of 84% (binding, competition with immobilised ligand; 1 µM).
`Cn1nc(C(=O)NCc2ccc(C(=O)O)cc2)cc1-c1ccc2[nH]ccc2c1` gave a remaining binding of 100% (cell-free assay, competition with immobilised ligand; 0.1 µM).
The remaining binding of `Nc1ncc2c(n1)-c1c([nH]c3ccc(C#CC4CC4)cc13)CCCC2` is reported as 72% (binding, competition with immobilised ligand; 1 µM).
With `O=C(NCCCN1CCOCC1)c1ccc(Nc2ncc(Cl)c(-c3ccc(Cl)s3)n2)cc1` the remaining binding was 36% (binding, competition with immobilised ligand; 1 µM).
`CN([C@@H]1CCc2c(CC(=O)O)c3cc(S(C)(=O)=O)ccc3n2C1)S(=O)(=O)c1ccc(F)cc1` has a remaining binding of 100% (cell-free assay, competition with immobilised ligand; 1 µM).
The remaining binding of `COc1cnc(Nc2cccc(S(N)(=O)=O)c2)nc1N1CCN(c2ccccc2)CC1` is reported as 100% (binding, competition with immobilised ligand; 1 µM).
The remaining binding of `O=C(NCc1ncc(C(F)(F)F)cc1Cl)c1ccc2c(c1)C1(CCS(=O)(=O)CC1)[C@@H](C1CC1)N2S(=O)(=O)c1ccc(F)cc1` is reported as 68% (cell-free assay, competition with immobilised ligand; 1 µM).
`N[C@@H]1CCN(c2nccc(-c3cnn4ncccc34)n2)C1` has a remaining binding of 100% (binding; 1 µM).
With `CNC(=O)[C@@H]1CC[C@@H](n2c(-c3ccc4cnccc4c3)nc3ccc(C(=O)NCc4cccc(C(N)=O)c4)cc32)C1` the remaining binding was 94% (binding, competition with immobilised ligand; 1 µM).
The remaining binding of `F[C@@H]1CCN(c2nccc(-c3cnn4ncccc34)n2)C1` is reported as 100% (binding; 1 µM).
`O=C(NCCCC1CCCCC1)c1ccc(CNC(=O)c2cnn(-c3ccccc3)c2C(F)(F)F)cc1` gave a remaining binding of 100% (cell-free assay, competition with immobilised ligand; 0.1 µM).
For `CC1CCCN1c1nccc(-c2cnn3ncccc23)n1` (stereo not shown), the remaining binding was 89% (binding; 1 µM).
For `O=C(c1ccc(Nc2nccc(-c3cc4ccccc4s3)n2)cc1)N1CCC(N2CCCC2)CC1`, the remaining binding was 45% (binding, competition with immobilised ligand; 1 µM).
